In data set [1] the test system is Trypanosoma cruzi. The experiment in a line: Antitrypanosomal activity against Trypanosoma cruzi 320I01 amastigotes infected in african green monkey Vero cells after 5 days by Giemsa staining. Format: functional, organism-based. The conditions noted are these: 320I01, Vero, 120 h. A digest of the protocol:
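Vero cells (RPMI, 5% hiSBF, 37 °C, 5% CO2) infected 24 h with tissue-derived T. cruzi trypomastigotes at parasite:cell 10:1. Compound dilutions (top 100 μM) applied 5 days at 37 °C, 5% CO2, medium changed once at day 3. Infected cells scored per 300 cells on methanol-fixed Giemsa preparations; IC50/IC90 by sigmoidal regression; triplicates, two experiments.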

Data set [2] is described as follows: Selectivity index, CC50 for african green monkey Vero cells to IC50 for Trypanosoma cruzi 320I01 epimastigote. Format: functional. An outline of the steps:
(§1)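 Selectivity index computed as CC50 in Vero cells divided by IC50 against the T. cruzi stage named in the line.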

Data set [3] can be described thus: Selectivity index, CC50 for human THP1 cells to IC50 for Leishmania chagasi MHOM/BR/74/PP75 amastigotes. The data set is classed as functional, THP-1. A digest of the protocol:
(§2)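 Selectivity index computed as CC50 in THP-1 cells divided by IC50 against the L. chagasi stage named in the line.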

Data set [4] concerns Leishmania chagasi. The experiment in a line: Antileishmanial activity against Leishmania chagasi MHOM/BR/74/PP75 amastigotes infected in human THP1 cells after 5 days by Giemsa staining. The data set is classed as functional, organism-based. The conditions noted are these: MHOM/BR/74/PP75, THP-1, 120 h. A digest of the protocol:
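THP-1 cells (RPMI, 5% hiSBF, 37 °C, 5% CO2) transformed, then infected 24 h with late-phase L. chagasi promastigotes at parasite:cell 10:1. Treated with compound dilutions (top 100 μM) 5 days at 37 °C, 5% CO2, medium changed once after 3 days. Infected cells counted per 300 cells on methanol-fixed Giemsa slides; IC50/IC90 by sigmoidal regression; triplicates, repeated twice.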

Data set [5] can be described thus: Cytotoxicity against human THP1 cells after 72 hrs by MTT assay. Particulars: THP-1 cells. Format: cell-based. An outline of the steps: (§3)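 Vero or transformed THP-1 cells incubated with compound (0.3–300 μM) 72 h at 37 °C, 5% CO2; untreated controls. MTT read-out, formazan OD at 580 nm; % cytotoxicity = 100 × (OD control − OD treated)/OD control. CC50/CC90 by sigmoidal regression; triplicates, repeated twice. DMSO stocks 100× concentrated, diluted in medium.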
For orientation: Tetrazolium dyes change colour on reduction, which living cells bring about.

Data set [6] in a line: Selectivity index, CC50 for african green monkey Vero cells to IC50 for Trypanosoma cruzi 320I01 amastigotes. The data set is classed as functional. A digest of the protocol:
as §1

Data set [7] concerns Leishmania chagasi. As to the kind of experiment: Antileishmanial activity against Leishmania chagasi MHOM/BR/74/PP75 promastigotes after 72 hrs by haemocytometry. Format: functional, organism-based. Particulars: MHOM/BR/74/PP75, 72 h. An outline of the steps: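 Late-phase L. chagasi promastigotes, grown at 28 °C in RPMI 1640 with hemin, HEPES and 10% hiSBF, exposed to threefold serial dilutions (0.3–100 μM) for 72 h at 28 °C; untreated controls. Growth inhibition from haemocytometer counts; IC50/IC90 by sigmoidal regression; triplicates, repeated twice.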

Data set [8] in a line: Selectivity index, CC50 for human THP1 cells to IC50 for Leishmania chagasi MHOM/BR/74/PP75 promastigotes. The data set is classed as functional, THP-1. A digest of the protocol: as §2
The test system of data set [9] is Trypanosoma cruzi. As to the kind of experiment: Antitrypanosomal activity against Trypanosoma cruzi 320I01 epimastigotes after 72 hrs by haemocytometry. Format: functional, organism-based. The conditions noted are these: 320I01, 72 h. A digest of the protocol:
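Late-phase T. cruzi epimastigotes cultured in LIT medium with hiFCS at 28 °C; threefold serial dilutions (0.3–100 μM) for 72 h at 28 °C, untreated controls. Parasites counted in a haemocytometer; IC50/IC90 by sigmoidal regression; each concentration in triplicate, two experiments.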

A short description of data set [10]: Cytotoxicity against african green monkey Vero cells after 72 hrs by MTT assay. Format: cell-based. Particulars: chlorocebus sabaeus. An outline of the steps: as §3

Broadly, the IC50 is the concentration at which inhibition is half-maximal. What is called IC90 is the point of the concentration-response curve where the effect stands at 90%. A word on the CC50: it is the concentration that lowers cell viability or growth by half. Consider `Cc1cccc([C@@H]2C[C@@H]3Cc4ccccc4N2O3)c1` (relative stereo), for which the IC50 with Trypanosoma cruzi [1] was greater than 100 µM; in the data set on Leishmania chagasi [4] it was greater than 100 µM; in the data set on Leishmania chagasi [7], 52 µM; with Trypanosoma cruzi [9] it was 76.7 µM. Also, the 90% effect concentration (IC90) in the data set on Trypanosoma cruzi [1], in the data set on Leishmania chagasi [4], in the data set with Leishmania chagasi [7] and with Trypanosoma cruzi [9] was greater than 100 µM in each case. Further, the “Selectivity Index” value is listed as greater than 4 in [2], greater than 3 in [3], greater than 3 in [6] and greater than 5 in data set [8]. Moreover, the CC50 at 72 h in [5] and in [10] was greater than 300 µM in each case. The CC90 at 72 h in data set [5] and in [10] was greater than 300 µM in each case.
Take `c1ccc([C@@H]2C[C@@H]3Cc4ccccc4N2O3)cc1` (relative stereo): the IC50 in the data set with Trypanosoma cruzi [1], with Leishmania chagasi [4], in the data set with Leishmania chagasi [7] and in the data set with Trypanosoma cruzi [9] was greater than 100 µM throughout. For the same compound, the IC90 in the data set on Trypanosoma cruzi [1], in the data set on Leishmania chagasi [4], with Leishmania chagasi [7] and in the data set on Trypanosoma cruzi [9] was greater than 100 µM throughout. The “Selectivity Index” value in data set [2], in [3], in [6] and in data set [8] was greater than 3 throughout. Further, the CC50 at 72 h in [5] and in data set [10] was greater than 300 µM throughout. The CC90 at 72 h in data set [5] and in data set [10] was greater than 300 µM throughout.
With `FC(F)(F)Oc1ccc2c(c1)C[C@H]1C[C@@H](c3ccccc3)N2O1` (relative stereo), the IC50 is greater than 100 µM with Trypanosoma cruzi [1], greater than 100 µM in the data set with Leishmania chagasi [4], 15.7 µM in the data set on Leishmania chagasi [7] and 26.9 µM in the data set with Trypanosoma cruzi [9]. In addition, the IC90 is greater than 100 µM in the data set on Trypanosoma cruzi [1], greater than 100 µM in the data set with Leishmania chagasi [4], 34.7 µM in the data set with Leishmania chagasi [7] and greater than 100 µM in the data set with Trypanosoma cruzi [9]. In addition, the “Selectivity Index” value in data set [2] is listed as greater than 11; in data set [3], greater than 3; in data set [6], greater than 3; in data set [8], greater than 19. For the same compound, the 50% cytotoxic concentration (CC50) at 72 h in data set [5] and in data set [10] was greater than 300 µM each time. Besides, the CC90 at 72 h in [5] and in [10] was greater than 300 µM in each case.
As for `Brc1ccc2c(c1)C[C@H]1C[C@@H](c3ccccc3)N2O1` (relative stereo), the half-inhibitory concentration (IC50) in the data set on Trypanosoma cruzi [1] was 56.4 µM; in the data set with Leishmania chagasi [4], greater than 100 µM; with Leishmania chagasi [7], 25.5 µM; in the data set with Trypanosoma cruzi [9], 23.4 µM. Further, the IC90 is 43.6 µM with Trypanosoma cruzi [1], greater than 100 µM with Leishmania chagasi [4], 54.9 µM with Leishmania chagasi [7] and greater than 100 µM in the data set on Trypanosoma cruzi [9]. Also, the “Selectivity Index” value in data set [2] was greater than 12; in data set [3] it was greater than 3; in data set [6] it was greater than 5; in data set [8], greater than 11. Further, the CC50 at 72 h in data set [5] and in [10] was greater than 300 µM in each case. Also, the CC90 at 72 h in data set [5] and in data set [10] was greater than 300 µM throughout.
As for `Clc1ccc2c(c1)C[C@H]1C[C@@H](c3ccccc3)N2O1` (relative stereo), the IC50 in the data set on Trypanosoma cruzi [1] was greater than 100 µM; in the data set with Leishmania chagasi [4], greater than 100 µM; in the data set with Leishmania chagasi [7] it was 40.1 µM; with Trypanosoma cruzi [9], 9 µM. The 90% effect concentration (IC90) in the data set on Trypanosoma cruzi [1] is greater than 100 µM; in the data set on Leishmania chagasi [4], greater than 100 µM; in the data set on Leishmania chagasi [7], 55.4 µM; in the data set with Trypanosoma cruzi [9], 35.3 µM. For the same compound, the “Selectivity Index” value is greater than 33 in data set [2], greater than 3 in [3], greater than 3 in data set [6] and greater than 7 in data set [8]. The CC50 at 72 h in data set [5] and in [10] was greater than 300 µM each time. The CC90 at 72 h in data set [5] and in [10] was greater than 300 µM throughout.
As to `Fc1ccc2c(c1)C[C@H]1C[C@@H](c3ccccc3)N2O1` (relative stereo), the IC50 in the data set on Trypanosoma cruzi [1] is greater than 100 µM; in the data set with Leishmania chagasi [4], greater than 100 µM; in the data set on Leishmania chagasi [7], 47.6 µM; with Trypanosoma cruzi [9] it was 7.68 µM. The 90% effect concentration (IC90) with Trypanosoma cruzi [1] is greater than 100 µM; with Leishmania chagasi [4] it was greater than 100 µM; in the data set with Leishmania chagasi [7] it was greater than 100 µM; in the data set on Trypanosoma cruzi [9] it was 54.1 µM. The “Selectivity Index” value in data set [2] is reported as greater than 39; in data set [3] it was greater than 3; in data set [6], greater than 3; in [8] it was greater than 6. Moreover, the cytotoxic concentration (CC50) at 72 h in [5] and in data set [10] was greater than 300 µM each time. Besides, the CC90 at 72 h in [5] and in data set [10] was greater than 300 µM each time.
Turning to `Clc1ccc([C@@H]2C[C@@H]3Cc4ccccc4N2O3)cc1` (relative stereo), the concentration for half-maximal inhibition (IC50) with Trypanosoma cruzi [1] is 45.4 µM; with Leishmania chagasi [4] it was greater than 100 µM; in the data set with Leishmania chagasi [7], 38.3 µM; in the data set with Trypanosoma cruzi [9], 34.2 µM. Besides, the concentration for an effect of 90% (IC90) in the data set on Trypanosoma cruzi [1] is 66.8 µM; in the data set with Leishmania chagasi [4] it was greater than 100 µM; in the data set with Leishmania chagasi [7], 67.5 µM; with Trypanosoma cruzi [9], 89.4 µM. Besides, the “Selectivity Index” value in data set [2] is recorded as greater than 8; in data set [3], greater than 3; in data set [6] it was greater than 6; in [8] it was greater than 7. Further, the CC50 at 72 h in data set [5] and in data set [10] was greater than 300 µM in each case. Besides, the CC90 at 72 h in [5] and in [10] was greater than 300 µM throughout.
Take `Clc1cccc([C@@H]2C[C@@H]3Cc4ccccc4N2O3)c1` (relative stereo): the IC50 with Trypanosoma cruzi [1] was greater than 100 µM; in the data set with Leishmania chagasi [4], greater than 100 µM; in the data set on Leishmania chagasi [7] it was 49.1 µM; with Trypanosoma cruzi [9], 45.8 µM. For the same compound, the IC90 with Trypanosoma cruzi [1] is greater than 100 µM; in the data set with Leishmania chagasi [4], greater than 100 µM; with Leishmania chagasi [7], 70.7 µM; in the data set with Trypanosoma cruzi [9], greater than 100 µM. Besides, the “Selectivity Index” value is recorded as greater than 6 in data set [2], greater than 1 in data set [3], greater than 3 in data set [6] and 2.73 in data set [8]. The CC50 at 72 h is 134 µM in [5] and greater than 300 µM in data set [10]. Besides, the CC90 at 72 h in [5] and in data set [10] was greater than 300 µM in each case.
Turning to `Fc1ccc([C@@H]2C[C@@H]3Cc4ccccc4N2O3)cc1` (relative stereo), the IC50 with Trypanosoma cruzi [1], with Leishmania chagasi [4], in the data set on Leishmania chagasi [7] and in the data set on Trypanosoma cruzi [9] was greater than 100 µM in each case. The concentration for an effect of 90% (IC90) in the data set on Trypanosoma cruzi [1], in the data set with Leishmania chagasi [4], in the data set on Leishmania chagasi [7] and in the data set with Trypanosoma cruzi [9] was greater than 100 µM throughout. Besides, the “Selectivity Index” value in data set [2] was greater than 3; in data set [3], greater than 1; in [6] it was greater than 3; in data set [8] it was greater than 1. Moreover, the results for the CC50 at 72 h in data set [5] and in [10] were 183 µM and greater than 300 µM, respectively. Also, the CC90 at 72 h in data set [5] and in [10] was greater than 300 µM in each case.
Consider `COc1cccc([C@@H]2C[C@@H]3Cc4ccccc4N2O3)c1` (relative stereo), for which the IC50 with Trypanosoma cruzi [1] is greater than 100 µM; in the data set with Leishmania chagasi [4] it was greater than 100 µM; in the data set on Leishmania chagasi [7], 54.7 µM; with Trypanosoma cruzi [9], greater than 100 µM. The IC90 in the data set on Trypanosoma cruzi [1], in the data set with Leishmania chagasi [4], with Leishmania chagasi [7] and in the data set with Trypanosoma cruzi [9] was greater than 100 µM throughout. Further, the “Selectivity Index” value in data set [2] is given as greater than 3; in data set [3] it was greater than 3; in data set [6], greater than 3; in data set [8], greater than 5. In addition, the CC50 at 72 h in data set [5] and in data set [10] was greater than 300 µM in each case. The CC90 at 72 h in [5] and in data set [10] was greater than 300 µM in each case.

For the origin of these results see ChEMBL document CHEMBL1177650, “Synthesis, structural elucidation and in vitro antiparasitic activity against Trypanosoma cruzi and Leishmania chagasi parasites of novel tetrahydro-1-benzazepine derivatives” (Bioorg Med Chem, 2010).
